The record followed here is ChEMBL document CHEMBL4813970, “Design, synthesis and evaluation of novel dimethylamino chalcone-O-alkylamines derivatives as potential multifunctional agents against Alzheimer's disease” (Eur J Med Chem, 2021).

Activity calls are given as the source filed them. No cut-off for these calls is given here.

In series [1] the target is T1, Amyloid-beta precursor protein (Homo sapiens, UniProt P05067). Description: Inhibition of self-induced amyloid beta (1 to 42) (unknown origin) aggregation by T-fluorescence assay relative to control. The settings on record: read-out: IC50. Put shortly: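 IC50 by ThT fluorescence (excitation 446 nm, emission 490 nm). Computed only where inhibition of self-induced Aβ1-42 aggregation at 25 μM exceeded 90%. Triplicate; mean of three independent experiments.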
T1 sequence (P05067 whole entry): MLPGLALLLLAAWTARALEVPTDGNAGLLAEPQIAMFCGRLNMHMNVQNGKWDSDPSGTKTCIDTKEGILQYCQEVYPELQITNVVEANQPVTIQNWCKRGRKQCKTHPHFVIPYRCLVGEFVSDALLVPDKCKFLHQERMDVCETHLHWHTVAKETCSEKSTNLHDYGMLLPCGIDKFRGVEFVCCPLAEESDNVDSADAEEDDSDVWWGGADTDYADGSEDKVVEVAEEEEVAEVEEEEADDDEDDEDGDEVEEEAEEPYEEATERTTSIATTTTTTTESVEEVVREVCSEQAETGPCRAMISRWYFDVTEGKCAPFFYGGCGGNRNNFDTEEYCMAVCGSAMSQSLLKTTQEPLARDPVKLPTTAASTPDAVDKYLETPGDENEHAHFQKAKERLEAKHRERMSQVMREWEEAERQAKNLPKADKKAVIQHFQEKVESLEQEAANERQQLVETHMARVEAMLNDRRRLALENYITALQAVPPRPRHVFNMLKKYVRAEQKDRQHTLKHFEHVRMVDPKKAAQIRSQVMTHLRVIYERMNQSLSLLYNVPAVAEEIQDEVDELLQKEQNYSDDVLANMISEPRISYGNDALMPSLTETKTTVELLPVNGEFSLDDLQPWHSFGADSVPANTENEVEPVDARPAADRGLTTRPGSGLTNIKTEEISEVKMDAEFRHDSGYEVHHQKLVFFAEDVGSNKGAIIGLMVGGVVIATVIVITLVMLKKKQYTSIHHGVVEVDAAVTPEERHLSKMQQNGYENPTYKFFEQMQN

Series [2] addresses T1, Amyloid-beta precursor protein. Description: Inhibition of self-induced amyloid beta (1 to 42) (unknown origin) assessed as reduction in fibril formation incubated for 24 hrs by transmission electron microscopy. In a few lines: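 Aβ1-42 at 25 μM incubated 24 h with or without compound at 25 μM. Samples imaged by transmission electron microscopy.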
The target of the next series is Acetylcholinesterase (Electrophorus electricus, UniProt O42275). Description: Inhibition of electric eel AChE using acetylthiocholine iodide as substrate by Ellman's method.
Chain of Acetylcholinesterase (O42275 whole entry): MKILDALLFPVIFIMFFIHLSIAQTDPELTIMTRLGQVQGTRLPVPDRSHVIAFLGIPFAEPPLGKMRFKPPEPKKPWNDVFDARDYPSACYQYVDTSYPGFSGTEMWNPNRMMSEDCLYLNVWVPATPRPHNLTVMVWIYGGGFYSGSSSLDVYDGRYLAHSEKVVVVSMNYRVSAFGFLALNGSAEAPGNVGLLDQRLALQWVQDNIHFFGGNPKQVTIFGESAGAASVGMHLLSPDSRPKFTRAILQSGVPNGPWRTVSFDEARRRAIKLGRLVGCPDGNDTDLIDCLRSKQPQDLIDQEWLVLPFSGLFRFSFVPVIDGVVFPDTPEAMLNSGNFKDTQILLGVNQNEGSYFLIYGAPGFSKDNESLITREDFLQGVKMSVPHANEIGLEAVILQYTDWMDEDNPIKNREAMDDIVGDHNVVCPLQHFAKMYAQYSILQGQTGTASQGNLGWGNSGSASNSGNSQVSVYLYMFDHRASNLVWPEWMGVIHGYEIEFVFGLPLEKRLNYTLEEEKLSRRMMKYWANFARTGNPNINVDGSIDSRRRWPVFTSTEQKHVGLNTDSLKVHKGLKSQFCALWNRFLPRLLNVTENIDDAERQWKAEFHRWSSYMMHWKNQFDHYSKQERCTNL
The target in series [3] is Acetylcholinesterase (Electrophorus electricus) (UniProt O42275). Description: Mixed type inhibition of electric eel AChE assessed as increase in Km by reciprocal Lineweaver-Burk plot analysis. The settings on record: dose 0.5-2 µM.
Chain of Acetylcholinesterase (Electrophorus electricus) (O42275 24-633 limits assumed): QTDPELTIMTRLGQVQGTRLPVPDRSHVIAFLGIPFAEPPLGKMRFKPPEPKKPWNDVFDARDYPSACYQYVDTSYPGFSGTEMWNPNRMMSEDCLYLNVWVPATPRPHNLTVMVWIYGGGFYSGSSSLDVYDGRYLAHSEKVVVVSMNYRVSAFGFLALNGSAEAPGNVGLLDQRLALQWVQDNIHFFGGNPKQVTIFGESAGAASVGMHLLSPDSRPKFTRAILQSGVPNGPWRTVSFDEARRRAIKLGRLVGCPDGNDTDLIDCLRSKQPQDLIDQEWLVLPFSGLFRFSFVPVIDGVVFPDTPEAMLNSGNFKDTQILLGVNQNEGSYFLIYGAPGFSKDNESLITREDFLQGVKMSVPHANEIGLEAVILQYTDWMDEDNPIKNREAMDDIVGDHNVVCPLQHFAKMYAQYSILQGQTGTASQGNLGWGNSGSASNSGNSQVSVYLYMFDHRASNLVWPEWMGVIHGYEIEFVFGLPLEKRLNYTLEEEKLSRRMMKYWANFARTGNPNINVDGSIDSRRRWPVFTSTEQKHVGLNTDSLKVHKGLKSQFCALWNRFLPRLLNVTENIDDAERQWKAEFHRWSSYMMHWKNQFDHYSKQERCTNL
Series [4] deals with T2, Amine oxidase [flavin-containing] B (Homo sapiens, UniProt P27338).
T2 sequence (P27338 whole entry): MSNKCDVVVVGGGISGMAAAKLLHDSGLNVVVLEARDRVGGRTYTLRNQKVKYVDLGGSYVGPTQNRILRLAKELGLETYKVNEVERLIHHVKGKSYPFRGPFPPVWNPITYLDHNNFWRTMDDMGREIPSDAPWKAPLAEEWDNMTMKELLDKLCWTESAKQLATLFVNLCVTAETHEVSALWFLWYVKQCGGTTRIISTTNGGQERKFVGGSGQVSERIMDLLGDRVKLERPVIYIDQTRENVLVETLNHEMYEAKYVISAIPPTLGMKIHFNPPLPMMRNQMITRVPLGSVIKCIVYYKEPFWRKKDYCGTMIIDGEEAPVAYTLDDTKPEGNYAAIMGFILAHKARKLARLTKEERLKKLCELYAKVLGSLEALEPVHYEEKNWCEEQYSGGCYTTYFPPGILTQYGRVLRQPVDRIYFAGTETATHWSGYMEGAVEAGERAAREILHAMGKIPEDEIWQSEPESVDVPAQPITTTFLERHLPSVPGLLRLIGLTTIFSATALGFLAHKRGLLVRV
Description: Inhibition of human recombinant MAO-B by multimode plate reader assay.

In series [5] the test system is PC-12. The experiment in a line: Cytotoxicity against rat PC12 cells assessed as cell viability by MTT assay relative to control. Format: functional.
In series [6] the test system is PC-12. Description: Neuroprotective activity against H2O2-induced cytotoxicity in rat PC12 cells assessed as increase in cell viability by LDH assay. In kind it is functional, cell-based. In a few lines: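 PC12 cells exposed to H2O2, with or without compound. Membrane damage read as LDH release into the supernatant. Trolox is the reference.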
Series [7] is described as follows: Permeability of the compound by PAMPA. In kind it is ADME. As to conditions: read-out: permeability. In a few lines:
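PAMPA-BBB. Assay validated against 11 commercial drugs with reported permeability values.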
On the technique in general: PAMPA measures passive passage across an artificial lipid membrane.

Usually IC50 stands for the concentration that gives 50% inhibition. Regarding `CCN(CCCCOc1ccc(C(=O)/C=C/c2ccc(N(C)C)cc2)c(O)c1)Cc1ccccc1N(C)C`, the IC50 in series [1] was 880 nM; at Acetylcholinesterase, 690 nM; in series [4], 1000 nM. Also, the outcome in series [2] was inactive. Further, the inhibition result in series [3] was “Active”. Further, the Activity in the series on PC-12 [5] is over 50 µM. For the same compound, the result in the series on PC-12 [6] was Active. Also, the Papp in series [7] came to 13.4 ×10⁻⁶ cm/s.
